Measured values from ChEMBL document CHEMBL1136866, “Synthesis, antiplatelet and in silico evaluations of novel N-substituted-phenylamino-5-methyl-1H-1,2,3-triazole-4-carbohydrazides” (Bioorg Med Chem, 2009).
≈ marks a conversion by molar mass, not a printed value. Calls of active or inactive are those of the source. The calls are words filed in the database; no cut-off is given here.

What was measured:
Type in all cases: functional
[1] = Antiplatelet activity in human citreated platelet rich plasma assessed as inhibition of arachidonic acid-induced platelet aggregation at 100 ug/ml preincubated before arachidonic acid challenge
Summary of the method: (§1)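 Human PRP from whole blood spun 120g, 5 min, room temperature; platelet count set to 3.0 × 10^5/μL with homologous platelet-poor plasma (1500g, 5 min). PRP preincubated 2 min at 37 °C with compound at 100 μg ml−1 or DMSO solvent (final 1%), then agonist added (ADP, adrenaline or arachidonic acid). Read-out: % inhibition of aggregation, measured within 3 h of blood sampling.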

[2] = Antiplatelet activity in human citreated platelet rich plasma assessed as inhibition of arachidonic acid-induced platelet aggregation preincubated before arachidonic acid challenge
Summary of the method: (§2)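 Human PRP prepared by whole-blood centrifugation (120g, 5 min, room temperature) and adjusted to 3.0 × 10^5 platelets/μL using homologous platelet-poor plasma (1500g, 5 min). Compound at 1–500 μg ml−1, or DMSO (final 1%), preincubated with PRP 2 min at 37 °C before agonist (ADP, adrenaline or arachidonic acid). IC50 in μg ml−1 from aggregation inhibition, assayed within 3 h of sampling.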

[3] = Antiplatelet activity in human citreated platelet rich plasma assessed as inhibition of adenosine diphosphate-induced platelet aggregation preincubated before adenosine diphosphate challenge; summary of the method: as §2
[4] = Antiplatelet activity in human citreated platelet rich plasma assessed as inhibition of adrenaline-induced platelet aggregation preincubated before adrenaline challenge; summary of the method: as §2
[5] = Antiplatelet activity in human citreated platelet rich plasma assessed as inhibition of adenosine diphosphate-induced platelet aggregation at 100 ug/ml preincubated before adenosine diphosphate challenge; summary of the method: as §1
Platelet = assay: Antiplatelet activity in human citreated platelet rich plasma assessed as inhibition of adrenaline-induced platelet aggregation at 100 ug/ml preincubated before adrenaline challenge; summary of the method: as §1

Structure (SMILES) | IC50 [2] | IC50 [3] | IC50 [4] | inhibition at 100 µg/mL [1] | inhibition at 100 µg/mL [5] | inhibition (Platelet)
Cc1c(C(=O)N/N=C/c2ccccc2)nnn1Nc1ccccc1 | 230 µg/mL (≈ 718 µM) | 19 µg/mL (≈ 59.4 µM) | 9.6 µg/mL (≈ 30 µM) |  | > 50% | Active
Cc1c(C(=O)N/N=C/c2ccncc2)nnn1Nc1ccc(Cl)cc1 | 33.1 µg/mL (≈ 93 µM) | 169 µg/mL (≈ 474 µM) | 145 µg/mL (≈ 406 µM) | ≥ 50% |  | 
Cc1c(C(=O)N/N=C/c2ccc(Br)s2)nnn1Nc1ccc(Cl)cc1 | 9.1 µg/mL (≈ 20.7 µM) | 332 µg/mL (≈ 756 µM) | 144 µg/mL (≈ 328 µM) | ≥ 50% |  | 
Cc1c(C(=O)N/N=C/c2ccc(Br)s2)nnn1Nc1ccccc1 | 9.1 µg/mL (≈ 22.5 µM) | 317 µg/mL (≈ 782 µM) | 13.4 µg/mL (≈ 33.1 µM) | ≥ 50% |  | Active
Cc1c(C(=O)N/N=C/c2ccncc2)nnn1Nc1ccccc1 | 8.8 µg/mL (≈ 27.4 µM) | 278 µg/mL (≈ 864 µM) | 161 µg/mL (≈ 501 µM) | ≥ 50% |  | 
CC(=O)Oc1ccccc1C(=O)O [ASPIRIN] | 32.5 µg/mL (≈ 180 µM) | 21.5 µg/mL (≈ 119 µM) | 11.7 µg/mL (≈ 64.9 µM) |  |  | 

Second part, led by results:

IC50 [2] | IC50 [3] | IC50 [4] | Structure (SMILES) | inhibition at 100 µg/mL [1] | inhibition at 100 µg/mL [5] | inhibition (Platelet)
35.5 µg/mL (≈ 91.1 µM) | 136 µg/mL (≈ 350 µM) | 147 µg/mL (≈ 377 µM) | Cc1c(C(=O)N/N=C/c2ccc([N+](=O)[O-])o2)nnn1Nc1ccc(Cl)cc1 | ≥ 50% |  | 
32.2 µg/mL (≈ 90.8 µM) | 180 µg/mL (≈ 508 µM) | 28.9 µg/mL (≈ 81.5 µM) | Cc1c(C(=O)N/N=C/c2ccccc2)nnn1Nc1ccc(Cl)cc1 | ≥ 50% |  | Active
8.9 µg/mL (≈ 25.8 µM) | 261 µg/mL (≈ 757 µM) | 7.8 µg/mL (≈ 22.6 µM) | Cc1c(C(=O)N/N=C/c2ccco2)nnn1Nc1ccc(Cl)cc1 | ≥ 50% |  | Active
169 µg/mL (≈ 476 µM) | 11.6 µg/mL (≈ 32.6 µM) | 8.9 µg/mL (≈ 25 µM) | Cc1c(C(=O)N/N=C/c2ccc([N+](=O)[O-])o2)nnn1Nc1ccccc1 |  | > 50% | Active
112 µg/mL (≈ 359 µM) | 338 µg/mL (≈ 1090 µM) | 20.1 µg/mL (≈ 64.8 µM) | Cc1c(C(=O)N/N=C/c2ccco2)nnn1Nc1ccccc1 |  |  | Active
